MC4R antag cAMP = human MC4R antagonism in cAMP assay. P32245. MC4R-expressing cells, MTII-stimulated cAMP, LANCE TR-FRET. inhibition, % at 6.5 µM. 360,000 compounds, 0.48% hits;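 active means inhibition above its plate's cutoff, the mean of tested wells on that plate plus 3 SD, cut at about 29% in these data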;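 further: 0% = Melanotan II alone and 100% = Melanotan II plus saturating MCL0020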
Target sequence (P32245 whole entry, looked up): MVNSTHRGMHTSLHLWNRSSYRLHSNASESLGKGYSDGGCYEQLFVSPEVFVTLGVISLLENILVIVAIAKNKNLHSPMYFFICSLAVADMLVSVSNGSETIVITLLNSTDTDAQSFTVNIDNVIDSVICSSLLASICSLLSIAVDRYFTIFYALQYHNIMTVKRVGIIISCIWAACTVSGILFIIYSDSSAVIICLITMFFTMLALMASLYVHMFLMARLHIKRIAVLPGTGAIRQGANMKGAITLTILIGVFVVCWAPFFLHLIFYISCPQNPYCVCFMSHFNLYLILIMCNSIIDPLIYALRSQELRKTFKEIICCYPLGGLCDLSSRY
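System: U2OS-MC4R stable cell line; Technique: Eu-cAMP/anti-cAMP TR-FRET, emission 671 nm; Repeats: single well per compound; Also added: Melanotan II; Dosing: one concentration, 6.5 µM nominal; Schedule: 30-min compound, 1-h challenge, 1-h detection, room temperature.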
EBI2 antag = antagonists of human EBI2 receptor. P32249. EBI2 beta-arrestin recruitment, luminescence, 7a,25-OHC stimulated. inhibition, % at 5 µM. 360,000 compounds, 0.81% hits; in the data active means inhibition above about 38%;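 further: enzyme fragment complementation signal reports receptor beta-arrestin coupling in cells; 0% = agonist plus DMSO wells and 100% = wells without agonist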
MC4R barr agon = activates human MC4R beta-arrestin recruitment | activation, % at 8.9 µM | 360,000 compounds, 0.98% hits | U2OS MC4R beta-arrestin complementation, luminescence; percent of melanotan II response, DMSO zero;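 active means activation above a per-plate cutoff, the mean activation of sample wells on that plate plus 3 SD, cut at about 8% in these data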
HTR2A ag = agonists of mouse serotonin 5-HT2A receptor (HTR2A) | P35363 | CHO-K1 mHTR2A beta-arrestin complementation, luminescence; percent of 30 µM serotonin response | activation, % at 7.6 µM | 360,000 compounds, 0.66% hits | AID 624169;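 active means activation above a run cutoff, the mean activation of all tested compounds plus 3 SD, cut at about 14% in these data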;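 further: 0% = plate median of compound wells and 100% = 30 µM serotonin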
U2OS cAMP counter = U2OS forskolin cAMP inhibition counter-screen; shares compounds with MC4R antag cAMP; parental U2OS, LANCE TR-FRET; inhibition, % at 6.5 µM; 1,600 compounds, 26% hits;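 active means mean inhibition over triplicates above the low-control well mean plus 3 SD, set per campaign, cut at about 13% in these data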;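 further: signal is single emission at 671 nm which falls as cellular cAMP rises; 0% = forskolin-stimulated wells and 100% = buffer without forskolin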
MC4R cAMP antag = human MC4R cAMP antagonism confirmation. shares compounds with MC4R antag cAMP. MC4R-expressing cells, MTII-stimulated cAMP, TR-FRET. inhibition, % at 6.5 µM. 1,600 compounds, 27% hits; in the data active means inhibition above about 29%;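 further: 0% = agonist stimulated wells alone and 100% = agonist stimulated wells plus saturating reference antagonist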
* = called active by the depositor. Hits are enriched below; roughly 2.8% of the tested compounds scored in any of these assays.

CCOc1ccc(C(=O)CCC(=O)Nc2cccc(S(=O)(=O)N3CCCCC3)c2)cc1 was read as MC4R antag cAMP 16, EBI2 antag 12, MC4R barr agon -1 and HTR2A ag 3.
Screening c1ccc(NC2=NCCN2CCC2CCCCC2)cc1 returned MC4R antag cAMP 8, EBI2 antag 3, MC4R barr agon -1 and HTR2A ag -13.
For O=C(O)c1cc(-c2cccs2)nc2ccc(Br)cc12 the results were MC4R antag cAMP 111*, EBI2 antag 1, MC4R barr agon -2, HTR2A ag 0, U2OS cAMP counter 98* and MC4R cAMP antag 153*.
For CCOc1ccc2nc(NC(=O)C3CCCN(S(=O)(=O)c4cccc5nonc45)C3)sc2c1 (stereo not given) the results were MC4R antag cAMP 33*, EBI2 antag 16, MC4R barr agon 1, HTR2A ag 2, U2OS cAMP counter 4 and MC4R cAMP antag 22.
CCCOc1ccc(F)cc1-c1cc(C(=O)Nc2cc(OC)c(OC)c(OC)c2)[nH]n1 was read as MC4R antag cAMP 7, EBI2 antag 7, MC4R barr agon 3 and HTR2A ag -5.
For CCCCNc1c(-c2ccc(-c3cccc(Cl)c3)cc2)nc2ccccn12 the results were MC4R antag cAMP 23, EBI2 antag 16, MC4R barr agon 0 and HTR2A ag -7.
Screening Cc1ccc(CS(=O)(=O)c2ncc(Cl)c(C(=O)Nc3ccc(OC(F)F)cc3)n2)cc1 returned MC4R antag cAMP 40*, EBI2 antag 43, MC4R barr agon -4, HTR2A ag -3, U2OS cAMP counter 23* and MC4R cAMP antag 13.
Screening CCCc1c(-c2ccc(F)cc2F)ncn1Cc1ccccc1OC returned EBI2 antag 15 and HTR2A ag -5.
`O=C(OC1CCOC1=O)C1CCN(S(=O)(=O)c2ccc(Cl)c(C(F)(F)F)c2)CC1` (stereo not given) gave MC4R antag cAMP 51*, EBI2 antag 6, MC4R barr agon -1, HTR2A ag -1, U2OS cAMP counter 14* and MC4R cAMP antag 50*.
Screening COc1cccc(Nc2nc(-c3sc(NC(=O)c4ccco4)nc3C)cs2)c1 returned MC4R antag cAMP 35*, EBI2 antag 17, MC4R barr agon -1, HTR2A ag 1, U2OS cAMP counter 10 and MC4R cAMP antag 20.
Screening CC(C)OP(=O)(OC(C)C)/C(C=O)=N\Nc1ccc([N+](=O)[O-])cc1 returned MC4R antag cAMP 39*, EBI2 antag -7, MC4R barr agon -3, HTR2A ag 0, U2OS cAMP counter 9 and MC4R cAMP antag 8.
CCN(CC)S(=O)(=O)c1ccc(Cl)c(C(=O)OC2CC(C)OC2=O)c1 (stereo not given) was read as MC4R antag cAMP 40*, EBI2 antag -7, MC4R barr agon 2, HTR2A ag 9, U2OS cAMP counter 9 and MC4R cAMP antag 20.
`COc1ccc(Cl)cc1Nc1nc(C)nc2c1nnn2Cc1ccccc1` gave MC4R antag cAMP 9, EBI2 antag 5, MC4R barr agon -1 and HTR2A ag 0.
For O=C(c1ccc(Cl)c([N+](=O)[O-])c1)N(Cc1ccccc1)C1CCS(=O)(=O)C1 (stereo not given) the results were MC4R antag cAMP 17, EBI2 antag -1, MC4R barr agon 1 and HTR2A ag -2.
O=c1c(Cc2c(F)cccc2Cl)c(O)ccn1CCCN1CCOCC1 was read as MC4R antag cAMP 30*, EBI2 antag -4, MC4R barr agon 1, HTR2A ag -1, U2OS cAMP counter -7 and MC4R cAMP antag -20.
OCCN1CCN(c2cc(-c3ccccc3)c3ccccc3n2)CC1 was read as MC4R antag cAMP 41*, EBI2 antag -7, MC4R barr agon 0, HTR2A ag -3, U2OS cAMP counter -3 and MC4R cAMP antag -8.
For Cc1cccc(C(=O)Nc2ccc(C(=O)/C=C/c3cccnc3)cc2)c1 the results were MC4R antag cAMP 30*, EBI2 antag 33, MC4R barr agon 0, HTR2A ag -6, U2OS cAMP counter -9 and MC4R cAMP antag 2.
Screening COC(=O)c1c(NC(=O)CC2SCC(C(=O)OC)NC2=O)sc2c1CCCC2 (stereo not given) returned MC4R antag cAMP 29*, EBI2 antag 15, MC4R barr agon 1, HTR2A ag -2, U2OS cAMP counter 10 and MC4R cAMP antag 32*.

Screens as filed in PubChem BioAssay.
